Measured values: ChEMBL document CHEMBL4715736, “Identification of anticancer agents based on the thieno[2,3-b]pyridine and 1H-pyrazole molecular scaffolds” (2016)

Columns and labels:
Assay type in all cases: functional
Conditions in all cases: read-out: Activity
HL-60(TB) = experiment: Growth inhibition of human HL-60(TB) cells assessed as cell growth at 10 uM incubated for 48 hrs by sulforhodamine B assay relative to control
How it was run: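 Screened by the NCI Developmental Therapeutics Program on its panel of 60 human tumour cell lines. Compounds were first tested at a single 10 µM dose, and compounds active there went to dose-response curves. Growth is expressed relative to untreated control (100%). GI50 (50% of maximal proliferation inhibition) and TGI (total growth inhibition) were derived from the dose-response data.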

MOLT-4 = experiment: Growth inhibition of human MOLT-4 cells assessed as cell growth at 10 uM incubated for 48 hrs by sulforhodamine B assay relative to control
How it was run: (§1)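 Submitted to the NCI Developmental Therapeutics Program for the NCI60 human tumour cell line panel. First screen at a single 10 µM concentration. Read-out is growth relative to untreated control cells set at 100%.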

RPMI-8226 = experiment: Growth inhibition of human RPMI-8226 cells assessed as cell growth at 10 uM incubated for 48 hrs by sulforhodamine B assay relative to control
How it was run: (§2)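 Run by the NCI Developmental Therapeutics Program as part of its 60-line human tumour panel. Each compound tested at a single 10 µM dose. Growth expressed as % relative to untreated control cells (100%).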

SR = experiment: Growth inhibition of human SR cells assessed as cell growth at 10 uM incubated for 48 hrs by sulforhodamine B assay relative to control; how it was run: as §2
NCI-H226 = experiment: Growth inhibition of human NCI-H226 cells assessed as cell growth at 10 uM incubated for 48 hrs by sulforhodamine B assay relative to control; how it was run: as §1
NCI-H322M = experiment: Growth inhibition of human NCI-H322M cells assessed as cell growth at 10 uM incubated for 48 hrs by sulforhodamine B assay relative to control; how it was run: as §1
NCI-H460 = experiment: Growth inhibition of human NCI-H460 cells assessed as cell growth at 10 uM incubated for 48 hrs by sulforhodamine B assay relative to control; how it was run: as §1
HCC 2998 = experiment: Growth inhibition of human HCC 2998 cells assessed as cell growth at 10 uM incubated for 48 hrs by sulforhodamine B assay relative to control
How it was run: (§3)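 NCI Developmental Therapeutics Program NCI60 panel. Compounds that were active in the 10 µM one-dose screen went on to dose–response testing. Growth at each concentration is expressed relative to untreated control (100%). GI50 (concentration giving 50% of maximal inhibition of proliferation) and TGI (concentration giving total growth inhibition) were derived from the curves.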

HCT-116 = experiment: Growth inhibition of human HCT-116 cells assessed as cell growth at 10 uM incubated for 48 hrs by sulforhodamine B assay relative to control; how it was run: as §1
KM12 = experiment: Growth inhibition of human KM12 cells assessed as cell growth at 10 uM incubated for 48 hrs by sulforhodamine B assay relative to control; how it was run: as §1
SW-620 = experiment: Growth inhibition of human SW-620 cells assessed as cell growth at 10 uM incubated for 48 hrs by sulforhodamine B assay relative to control; how it was run: as §2
SF-295 = experiment: Growth inhibition of human SF-295 cells assessed as cell growth at 10 uM incubated for 48 hrs by sulforhodamine B assay relative to control; how it was run: as §2
SF-539 = experiment: Growth inhibition of human SF-539 cells assessed as cell growth at 10 uM incubated for 48 hrs by sulforhodamine B assay relative to control; how it was run: as §2
LOX IMVI = experiment: Growth inhibition of human LOX IMVI cells assessed as cell growth at 10 uM incubated for 48 hrs by sulforhodamine B assay relative to control; how it was run: as §1
Malme-3M = experiment: Growth inhibition of human Malme-3M cells assessed as cell growth at 10 uM incubated for 48 hrs by sulforhodamine B assay relative to control; how it was run: as §1
MDA-MB-435 = experiment: Growth inhibition of human MDA-MB-435 cells assessed as cell growth at 10 uM incubated for 48 hrs by sulforhodamine B assay relative to control; how it was run: as §1
SK-MEL-28 = experiment: Growth inhibition of human SK-MEL-28 cells assessed as cell growth at 10 uM incubated for 48 hrs by sulforhodamine B assay relative to control; how it was run: as §2
SK-MEL-5 = experiment: Growth inhibition of human SK-MEL-5 cells assessed as cell growth at 10 uM incubated for 48 hrs by sulforhodamine B assay relative to control; how it was run: as §2
OVCAR-3 = experiment: Growth inhibition of human OVCAR-3 cells assessed as cell growth at 10 uM incubated for 48 hrs by sulforhodamine B assay relative to control; how it was run: as §2
OVCAR-4 = experiment: Growth inhibition of human OVCAR-4 cells assessed as cell growth at 10 uM incubated for 48 hrs by sulforhodamine B assay relative to control; how it was run: as §2
OVCAR-5 = experiment: Growth inhibition of human OVCAR-5 cells assessed as cell growth at 10 uM incubated for 48 hrs by sulforhodamine B assay relative to control; how it was run: as §2
NCI/ADR-RES = experiment: Growth inhibition of human NCI/ADR-RES cells assessed as cell growth at 10 uM incubated for 48 hrs by sulforhodamine B assay relative to control; how it was run: as §1
786-0 = experiment: Growth inhibition of human 786-0 cells assessed as cell growth at 10 uM incubated for 48 hrs by sulforhodamine B assay relative to control; how it was run: as §3
ACHN = experiment: Growth inhibition of human ACHN cells assessed as cell growth at 10 uM incubated for 48 hrs by sulforhodamine B assay relative to control
How it was run: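 NCI Developmental Therapeutics Program NCI60 human tumour cell line panel, one-dose primary screen with every compound at 10 µM. Growth is expressed as % of untreated control cells (100%).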

RXF 393 = experiment: Growth inhibition of human RXF 393 cells assessed as cell growth at 10 uM incubated for 48 hrs by sulforhodamine B assay relative to control; how it was run: as §2
SN12C = experiment: Growth inhibition of human SN12C cells assessed as cell growth at 10 uM incubated for 48 hrs by sulforhodamine B assay relative to control; how it was run: as §2
UO-31 = experiment: Growth inhibition of human UO-31 cells assessed as cell growth at 10 uM incubated for 48 hrs by sulforhodamine B assay relative to control; how it was run: as §2
PC-3 = experiment: Growth inhibition of human PC-3 cells assessed as cell growth at 10 uM incubated for 48 hrs by sulforhodamine B assay relative to control; how it was run: as §2
DU-145 = experiment: Growth inhibition of human DU-145 cells assessed as cell growth at 10 uM incubated for 48 hrs by sulforhodamine B assay relative to control; how it was run: as §3
MCF7 = experiment: Growth inhibition of human MCF7 cells assessed as cell growth at 10 uM incubated for 48 hrs by sulforhodamine B assay relative to control; how it was run: as §1
Hs-578T = experiment: Growth inhibition of human Hs-578T cells assessed as cell growth at 10 uM incubated for 48 hrs by sulforhodamine B assay relative to control; how it was run: as §1
T47D = experiment: Growth inhibition of human T47D cells assessed as cell growth at 10 uM incubated for 48 hrs by sulforhodamine B assay relative to control; how it was run: as §2
MDA-MB-468 = experiment: Growth inhibition of human MDA-MB-468 cells assessed as cell growth at 10 uM incubated for 48 hrs by sulforhodamine B assay relative to control; how it was run: as §1

| Structure (SMILES) | growth at 10 µM (HL-60(TB)) | growth at 10 µM (MOLT-4) | growth at 10 µM (RPMI-8226) | growth at 10 µM (SR) | growth at 10 µM (NCI-H226) | growth at 10 µM (NCI-H322M) | growth at 10 µM (NCI-H460) | growth at 10 µM (HCC 2998) | growth at 10 µM (HCT-116) | growth at 10 µM (KM12) | growth at 10 µM (SW-620) | growth at 10 µM (SF-295) | growth at 10 µM (SF-539) | growth at 10 µM (LOX IMVI) | growth at 10 µM (Malme-3M) | growth at 10 µM (MDA-MB-435) | growth at 10 µM (SK-MEL-28) | growth at 10 µM (SK-MEL-5) | growth at 10 µM (OVCAR-3) | growth at 10 µM (OVCAR-4) | further results |
| --- | --- | --- | --- | --- | --- | --- | --- | --- | --- | --- | --- | --- | --- | --- | --- | --- | --- | --- | --- | --- | --- |
| COc1ccc(-c2ccn(S(=O)(=O)c3ccc(OC)cc3)n2)cc1 | 99.4% | 73.2% | 58.7% | 57.8% | 70.9% | 98.3% | 75% | 88.1% | 60.3% | 88.4% | 82.1% | 72.7% | 87.3% | 88.8% | 112% | 88.4% | 99.2% | 79.9% | 89.3% | 63% | growth at 10 µM (OVCAR-5): 90.2%; growth at 10 µM (NCI/ADR-RES): 88.4%; growth at 10 µM (786-0): 80.2%; growth at 10 µM (ACHN): 90.6%; growth at 10 µM (RXF 393): 88.7%; growth at 10 µM (SN12C): 92.4%; growth at 10 µM (UO-31): 72%; growth at 10 µM (PC-3): 65.8%; growth at 10 µM (DU-145): 93.9%; growth at 10 µM (MCF7): 97.9%; growth at 10 µM (Hs-578T): 93.6%; growth at 10 µM (T47D): 58.8%; growth at 10 µM (MDA-MB-468): 59.3% |
| Cc1cc(C)cc(S(=O)(=O)n2ccc(-c3ccc4c(c3)CCC(C)(C)O4)n2)c1 | 99.8% | 91.4% | 73.2% | 76.5% | 66.8% | 92% | 84.4% | 88.2% | 77.8% | 82.7% | 88.3% | 85% | 99.8% | 95% | 82.9% | 93.8% | 102% | 82.9% | 87.8% | 67.3% | growth at 10 µM (OVCAR-5): 116%; growth at 10 µM (NCI/ADR-RES): 79%; growth at 10 µM (786-0): 82.8%; growth at 10 µM (ACHN): 92.8%; growth at 10 µM (RXF 393): 77.3%; growth at 10 µM (SN12C): 88%; growth at 10 µM (UO-31): 75%; growth at 10 µM (PC-3): 82.4%; growth at 10 µM (DU-145): 89.8%; growth at 10 µM (MCF7): 81.5%; growth at 10 µM (Hs-578T): 92.7%; growth at 10 µM (T47D): 58.2%; growth at 10 µM (MDA-MB-468): 54.6% |
